How the values were obtained:
[1] = system: human dermal fibroblasts (HDFs); assay: Cell adhesion assay on peptide-BSA-coated plates, HDFs; assay type: cell-based; details: peptides conjugated at 0.125 μM and 1 μM; 5 × 10^3 cells/well; 1 h
In short: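 HDFs grown in DMEM with 10% FBS and penicillin/streptomycin, detached with 0.05% trypsin–EDTA, and suspended in 0.1% BSA/DMEM. Plates coated with Mal-BSA (10 μg/mL in water; 30 min, 37 °C), then Cys-PPP-spacer amide peptides in 100 mM HEPES pH 7 for 2 h. After 1 h adhesion, cells fixed and stained with crystal violet. Counts averaged over nine 0.77 mm2 fields; mean ± SE, three independent experiments.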

integrin αvβ3 = details: cited from earlier work
integrin αvβ5 = details: cited from earlier work

## CPPP-RGDNYI
[1]
  Effect of the X3 amino acid on cell adhesion activity, HDFs: negligible

## CPPP-RGDNYP
[1]
  Effect of the X3 amino acid on cell adhesion activity, HDFs: negligible

## c(RGDf(NMe)V) [cilengitide]
Integrin αvβ3
  Affinity for integrin αvβ3 relative to linear RGD peptides: much higher affinity
Integrin αvβ5
  Affinity for integrin αvβ5 relative to linear RGD peptides: much higher affinity

Source: article PMC9909794 (ACS Omega, 2023)
